Measurements of several laboratories.
Protocols differ between the studies behind these lines.
BRD3 BD1: Bromodomain-containing protein 3, BD1 (BRD3, Homo sapiens, UniProt Q15059)
KDM1A: Lysine-specific histone demethylase 1A (KDM1A, Homo sapiens, UniProt O60341)

Cc1cc2c(cc1N1C(=O)c3cccc4c(Cl)ccc(c34)C1=O)n(C)c(=O)n2C  ΔTm (SP140L (Homo sapiens, UniProt Q9H930); thermal stability; DSF; 10 µM): -1.4 °C
NS(=O)(=O)c1ccc(Nc2nc(-c3ccc(F)cc3)c3ccccc3n2)cc1  remaining binding (BRD3 BD1; binding; competition with immobilised ligand; 1 µM): 1%
Nc1ncnc2occ(-c3ccc(NC(=O)Nc4cc(C(F)(F)F)ccc4F)cc3)c12  remaining signal (Cyclin-dependent kinase 15 (CDK15, Homo sapiens, UniProt Q96Q40); cell-free assay; inhibitor; 20 µM): 1.1%
C[S+]([O-])c1ccc(-c2nc(-c3ccncc3)c(-c3ccc(F)cc3)[nH]2)cc1 (stereo not drawn)  ΔTm (BRD3 BD1; thermal stability; DSF; 10 µM): 1.43 °C
COc1ccc([C@H]2c3[nH]c4ccccc4c3C[C@@H]3C(=O)N(C(C)(C)C)C(=O)N23)cc1OC  inhibition (cGMP-specific 3',5'-cyclic phosphodiesterase (PDE5A, Homo sapiens, UniProt O76074); enzyme activity; inhibitor; FP; 50 µM): 52%
CN1CCN(C(=O)[C@H](CCCN[C@@H]2C[C@H]2c2ccc(F)cc2)NC(=O)c2ccc(-n3ccnn3)cc2)CC1  KI (inactivation) (KDM1A; enzyme activity; inhibitor): 1190 nM
CC(=O)N[C@H](C(=O)N[C@H](C(=O)N[C@@H](Cc1ccccc1)C(=O)N[C@H](C(=O)N[C@@H](CO)C(=O)N[C@@H](Cc1c[nH]c2ccccc12)C(=O)N[C@@H](CCC(=O)O)C(=O)N[C@@H](CCC(=O)O)C(=O)N[C@@H](Cc1ccc(O)cc1)C(=O)N[C@@H](CC(C)C)C(=O)N[C@@H](CC(=O)O)C(=O)N[C@@H](Cc1c[nH]c2ccccc12)C(=O)N[C@H](C(N)=O)C(C)C)[C@@H](C)O)C(C)C)[C@@H](C)O  koff (Proprotein convertase subtilisin/kexin type 9 (PCSK9, Homo sapiens, UniProt Q8NBP7); binding; SPR): 0.173 s⁻¹
COc1cc(Cl)c(C(=O)N[C@@H](CN[C@H]2CC[C@@H](N)CC2)Cc2ccc(C#N)cc2)cc1-c1ccc(CN[C@H](C)c2ccc(C)cc2)o1  remaining activity (Testis-specific serine/threonine-protein kinase 4 (TSSK4, Homo sapiens, UniProt Q6SA08); enzyme activity; inhibitor; 1 µM): 98%
Cc1cnc(Nc2ccc(OCCN3CCCC3)cc2)nc1Nc1cccc(S(=O)(=O)NC(C)(C)C)c1  ΔTm (ATPase family AAA domain-containing protein 2B (ATAD2B, Homo sapiens, UniProt Q9ULI0); thermal stability; DSF; 10 µM): -0.06 °C
COc1cc2c(NC3CCN(C(C)C)CC3)nc(C3CCCCC3)nc2cc1OCCCN1CCCC1  ΔTm (Histone-lysine N-methyltransferase EHMT1 (EHMT1, Homo sapiens, UniProt Q9H9B1); thermal stability; DSF; 100 µM): 8 °C
O=C(O)c1ccc(CN2CCC(CN[C@@H]3C[C@H]3c3ccccc3)CC2)cc1  KI (inactivation) (KDM1A; enzyme activity; inhibitor): 2140 nM
Oc1ccc(-c2nc(-c3ccncc3)c(-c3ccc(F)cc3)[nH]2)cc1  ΔTm (BRD3 BD1; thermal stability; DSF; 10 µM): 0.72 °C
